From ChEMBL document CHEMBL1127389, “Synthesis and biological activity of 2-hydroxy and 2-alkoxy analogs of 1 alpha,25-dihydroxy-19-norvitamin D3” (1994) come the findings set out here.

Each structure is given as a SMILES string. Where “and” joins values, the source holds several entries; their conditions need not be identical. Equal entries are not always repeated.

For test [1], the species on record is Rattus norvegicus. The test is described as follows: tested in the vitamin D-deficient rat for the ability to support intestinal absorption of calcium with compound concentration 325 (pmol/d/7 days) expressed as Serum/Mucosal ratio. The class given is functional. The essentials:
(§1)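 Vitamin D-deficient Holtzman weanling rats were kept 1 week on a 0.47% Ca diet, then on a 0.02% Ca diet. They were given intraperitoneal injections daily for 7 days in 0.1 mL of 95:5 propylene glycol/ethanol, with vehicle controls, and killed 24 h after the last dose. Transport was measured by everted sac of the proximal 10 cm of intestine, as the ratio of sac Ca to final medium Ca (S/M). Groups had at least 6 rats; Student's t-test.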

Test [2] is filed under the species Rattus norvegicus. The test is described as follows: tested in the vitamin D-deficient rat for the ability to support intestinal absorption of calcium with compound concentration 130 (pmol/d/7 days) expressed as Serum/Mucosal ratio. It counts as functional. The essentials:
as §1

Test [3] is filed under the species Rattus norvegicus. Put plainly: tested in the vitamin D-deficient rat for the ability to support intestinal absorption of calcium with compound concentration 65 (pmol/d/7 days) expressed as Serum/Mucosal ratio. It counts as functional. An outline of the steps: as §1
For test [4], the species on record is Rattus norvegicus. Put plainly: Bone calcium-mobilizing activity with compound concentration 65 (pmol/d/7 days). The class given is functional, organism-based. The essentials:
(§2)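 Holtzman weanling rats were fed a vitamin D-deficient diet with 0.47% Ca for 1 week, then a 0.02% Ca diet. They received daily intraperitoneal doses in 0.1 mL of 95:5 propylene glycol/ethanol for 7 days; controls got vehicle. Rats were killed 24 h after the last dose. Serum Ca was measured by automatic calcium titrator; on this diet, the rise in serum Ca is taken as bone Ca mobilization. At least 6 rats/group; Student's t-test.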

The species entered for test [5] is Rattus norvegicus. The test is described as follows: Bone calcium-mobilizing activity with compound concentration 325 (pmol/d/7 days). Set-up: unit not given here. The class given is functional, organism-based. The essentials:
as §2

The species entered for test [6] is Rattus norvegicus. Put plainly: Bone calcium-mobilizing activity with compoundm concentration 130 (pmol/d/7 days). It counts as functional, organism-based. The essentials: as §2
For test [7], the species on record is Rattus norvegicus. Put plainly: Bone calcium-mobilizing activity with compound concentration 130 (pmol/d/7 days). It counts as functional, organism-based. The essentials: as §2
Test [8] is filed under the species Rattus norvegicus. The test is described as follows: Bone calcium-mobilizing activity with compound concentration 260 (pmol/d/7 days). It counts as functional, organism-based. An outline of the steps: as §2
The species entered for test [9] is Rattus norvegicus. Put plainly: tested in the vitamin D-deficient rat for the ability to support intestinal absorption of calcium with compound concentration 260 (pmol/d/7 days) expressed as Serum/Mucosal ratio. The class given is functional. An outline of the steps: as §1
The species entered for test [10] is Rattus norvegicus. Put plainly: Tested in the vitamin D-deficient rat for the ability to support intestinal absorption of calcium with compound concentration 260 (pmol/d/7 days) expressed as Serum/Mucosal ratio. It counts as functional. An outline of the steps: as §1
The species entered for test [11] is Rattus norvegicus. The test is described as follows: Bone calcium-mobilizing activity with concentration 260 (pmol/d/7 days). It counts as functional, organism-based. The essentials:
as §2

The species entered for test [12] is Rattus norvegicus. The test is described as follows: Tested in the vitamin D-deficient rat for the ability to support intestinal absorption of calcium with compound concentration 325 (pmol/d/7 days) expressed as Serum/Mucosal ratio. It counts as functional.
For test [13], the species on record is Rattus norvegicus. Put plainly: Tested in the vitamin D-deficient rat for the ability to support intestinal absorption of calcium with compound concentration 130 (pmol/d/7 days) expressed as Serum/Mucosal ratio. It counts as functional.
The species named for test [14] is Rattus norvegicus. The test is described as follows: Tested in the vitamin D-deficient rat for the ability to support intestinal absorption of calcium with compound concentration 65 (pmol/d/7 days) expressed as Serum/Mucosal ratio. It counts as functional.

Turning to `C[C@H](CCCC(C)(C)O)[C@H]1CC[C@H]2/C(=C/C=C3C[C@@H](O)C(OCCCO)[C@H](O)C3)CCC[C@]12C` (stereo partly specified) [listing 1 of 3 here], the Ratio in the test filed under Rattus norvegicus [1] was determined as 4.3; in the test listed under Rattus norvegicus [2], 3.5.

Take `C[C@H](CCCC(C)(C)O)[C@H]1CC[C@H]2/C(=C\C=C3C[C@@H](O)C(O)[C@H](O)C3)CCC[C@]12C` (stereo partly specified) [listing 1 of 3 here]: the Ratio in the test filed under Rattus norvegicus [3] is recorded as 5.8; in the test filed under Rattus norvegicus [1], 10.8.

Take `C[C@H](CCCC(C)(C)O)[C@H]1CC[C@H]2/C(=C\C=C3C[C@@H](O)C(O)[C@H](O)C3)CCC[C@]12C` (stereo partly specified) [listing 2 of 3 here]: the Serum Ca2+ is 4.2 in the test listed under Rattus norvegicus [4]; 4.2 and 4.1 in the test filed under Rattus norvegicus [5]; 4.1 in the test listed under Rattus norvegicus [6].

As to `C[C@H](CCCC(C)(C)O)[C@H]1CC[C@H]2/C(=C/C=C3C[C@@H](O)C(OCCCO)[C@H](O)C3)CCC[C@]12C` (stereo partly specified) [listing 2 of 3 here], the Serum Ca2+ in the test listed under Rattus norvegicus [7] is 4.9; in the test listed under Rattus norvegicus [5], 5.8; in the test listed under Rattus norvegicus [8], 4.7.

For the compound `C[C@H](CCCC(C)(C)O)[C@H]1CC[C@H]2/C(=C/C=C3C[C@@H](O)C(OCCCO)[C@H](O)C3)CCC[C@]12C` (stereo partly specified) [listing 3 of 3 here], the Ratio in the test listed under Rattus norvegicus [9] was found to be 5.7.

Regarding `C[C@H](CCCC(C)(C)O)[C@H]1CC[C@H]2/C(=C/C=C3C[C@@H](O)C(OCc4ccccc4)[C@H](O)C3)CCC[C@]12C` (stereo partly specified), the Ratio in the test listed under Rattus norvegicus [10] came out at 11.9. Moreover, the Serum Ca2+ in the test filed under Rattus norvegicus [11] turned out to be 4.6.

As for `C=C1/C(=C/C=C2/CCCC3(C)C2CCC3[C@H](C)CCCC(C)(C)O)C[C@@H](O)C[C@@H]1O` (stereo partly specified), the Ratio in the test listed under Rattus norvegicus [12] is 10.5 and 7.8; in the test filed under Rattus norvegicus [13], 8 and 7.1; in the test listed under Rattus norvegicus [10], 10.5; in the test listed under Rattus norvegicus [14], 8.3. Further, the Serum Ca2+ in the test filed under Rattus norvegicus [5] is 6.8 and 7.1; in the test filed under Rattus norvegicus [8] it was 5.9.

Take `C[C@H](CCCC(C)(C)O)[C@H]1CC[C@H]2/C(=C\C=C3C[C@@H](O)C(O)[C@H](O)C3)CCC[C@]12C` (stereo partly specified) [listing 3 of 3 here]: the Ratio in the test listed under Rattus norvegicus [1] was 5; in the test listed under Rattus norvegicus [2], 5.3.
